Measured values reported in PMC11537069 (Structure (London, England : 1993), 2020).

Assays:
HERC2ZZ = target: T1, HERC2ZZ (Homo sapiens, UniProt O95714); assay: NMR titration; format: binding; settings: 0.1 mM 15N-labeled HERC2ZZ, 20 mM Tris pH 6.8, 100 mM NaCl, 298K
T1 sequence (O95714 2702-2755): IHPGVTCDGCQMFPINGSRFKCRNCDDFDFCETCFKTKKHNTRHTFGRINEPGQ
Method in brief: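 Human HERC2ZZ (aa 2702-2755, plus an extra C-terminal Trp) was expressed in BL21(DE3) RIL in minimal medium with 15NH4Cl and 0.05 mM ZnCl2, induced with 0.2 mM IPTG for 20 h at 16 °C. The His8-SUMO tag was removed with Ulp1, followed by size exclusion. Sample also held 2-5 mM DTT and 10% D2O.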

HERC2ZZ D2709A = assay: NMR titration; format: binding, human; settings: 15N-labeled D2709A HERC2ZZ, 20 mM Tris pH 6.8, 100 mM NaCl, 298K; Figures 3G, 3H, S9

exchange regime of CSPs in HERC2ZZ on the NMR timescale (HERC2ZZ) | Compound | CSPs in HERC2ZZ upon addition of free alanine amino acid (HERC2ZZ; 50-fold excess of alanine, Figure S5) | interaction with SUMO1 ligand upon D2709A substitution (NMR titration) (HERC2ZZ D2709A)
 | C[C@H](N)C(=O)O [alanine, reference compound] | no CSPs | 
intermediate exchange regime | SUMO1FL: full-length SUMO1 protein |  | abolished
